Columns and labels:
[1] = Antitumor activity against mouse Ridgway osteogenic sarcoma allografted in AKR mouse assessed as tumor growth inhibition at 0.10 mg/kg, ip administered daily for 8 to 10 days compound treatment commenced 8 days after tumor implantation; assay type: functional; settings: route intraperitoneal, read-out: TGI
B16 [2] = experiment: Antitumor activity against mouse B16 cells allografted in C57BL/6 mouse assessed as prolongation of host survival at 0.90 mg/kg, ip administered on days 1,5 and 9; assay type: functional; settings: route intraperitoneal
Summary of the method: (§1)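 B16 melanoma cells (10⁶ inoculum) implanted ip in C57BL/6 mice; groups of 10. Sulfate salts unless noted, given ip on days 1, 5 and 9. Single test. Survival prolongation is expressed as percent versus controls, with survivors counted on day 60. Toxic means deaths of ≥5 of 10 animals before the first control death.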

[3] = Antitumor activity against mouse Gardner lymphosarcoma allografted in C3H mouse assessed as tumor growth inhibition at 0.40 mg/kg, ip administered daily for 8 to 10 days; assay type: functional; settings: route intraperitoneal, read-out: TGI
Summary of the method: (§2)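 Gardner lymphosarcoma in C3H mice; sulfate salts unless noted, given ip daily for 8–10 days, treatment starting 8 days after tumor implantation. Tumor growth inhibition scored as –, 0–25%; +, 26–50%; ++, 51–75%; +++, 76–100%; T, lethal to ≥5 of 10 animals per group. Average of one or more tests.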

[4] = Antitumor activity against mouse Ridgway osteogenic sarcoma allografted in AKR mouse assessed as tumor growth inhibition at 0.20 mg/kg, ip administered daily for 8 to 10 days compound treatment commenced 8 days after tumor implantation; assay type: functional; settings: route intraperitoneal, read-out: TGI
P388/VCR [5] = experiment: Antitumor activity against mouse P388/VCR cells allografted in CD2F1 mouse assessed as increase in host lifespan at 1.80 mg/kg, ip administered on days 1, 5 and 9; assay type: functional; settings: dose 1.8 mg/kg; route intraperitoneal
Summary of the method: (§3)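 Groups of eight male CD2F1 mice, tested at the NCI. Compounds were given as sulfate salts, dosed in mg/kg ip on days 1, 5 and 9. Activity was read as percent increase in lifespan against the leukemia line.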

[6] = Antitumor activity against mouse Gardner lymphosarcoma allografted in C3H mouse assessed as tumor growth inhibition at 0.30 mg/kg, ip administered daily for 8 to 10 days; assay type: functional; settings: route intraperitoneal, read-out: TGI; summary of the method: as §2
P388/VCR [7] = experiment: Antitumor activity against mouse P388/VCR cells allografted in CD2F1 mouse assessed as increase in host lifespan at 1.08 mg/kg, ip administered on days 1, 5 and 9; assay type: functional; settings: route intraperitoneal
Summary of the method: (§4)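 Groups of eight male CD2F1 mice bearing P388 leukemia, run at NCI. Sulfate salts given ip on days 1, 5 and 9. Read-out is percent increase in lifespan.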

Mus musculus [8] = experiment: Toxicity in C3H mouse allografted with mouse Gardner lymphosarcoma assessed as lethality at 0.5 mg/kg, ip administered daily for 8 to 10 days; assay type: organism-based; set-up: dose 0.5 mg/kg, route intraperitoneal; settings: in vivo
Summary of the method: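 Tumor-bearing mice given sulfate salts ip daily for 8–10 days; values are the average of one or more tests. Toxic means lethal to ≥5 of 10 animals per group.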

CHO [9] = experiment: Mitotic arrest in CHO cells assessed as increase in cell accumulation at 0.002 ug/ml; assay type: functional, Cricetulus griseus
Summary of the method: (§5)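 Chinese hamster ovary cells in tissue culture, scored for mitotic arrest as increase in cells in mitotic arrest over control: +++, 40–50%; ++, 15–40%; +, 10–15%; ±, 7–10%; –, 3–7%. Cytotoxicity noted separately.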

CHO [10] = experiment: Mitotic arrest in CHO cells assessed as increase in cell accumulation at 0.02 ug/ml; assay type: functional, Cricetulus griseus; summary of the method: as §5
[11] = Toxicity in iv dosed mouse assessed as lethality; assay type: organism-based; settings: in vivo
[12] = Antitumor activity against mouse P1534 cells allografted in DBA2 mouse assessed as tumor growth inhibition at 0.25 mg/kg, ip administered daily for 8 to 10 days; assay type: functional; settings: route intraperitoneal, read-out: TGI
Summary of the method: (§6)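 P1534(J) leukemia implanted sc in DBA2 mice; sulfate salts dosed ip daily for 8–10 days. Growth inhibition scored –, 0–25%; +, 26–50%; ++, 51–75%; +++, 76–100%; T, lethal to ≥5 of 10 animals per group. Average of one or more tests.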

Mus musculus [13] = experiment: Toxicity in CD2F1 mouse allografted with mouse P388/S cells at 3.00 mg/kg, ip administered on days 1, 5 and 9; assay type: organism-based; set-up: dose 3 mg/kg, route intraperitoneal; settings: in vivo
B16 [14] = experiment: Antitumor activity against mouse B16 cells allografted in C57BL/6 mouse assessed as prolongation of host survival at 0.60 mg/kg, ip administered on days 1,5 and 9; assay type: functional; settings: route intraperitoneal; summary of the method: as §1
Mus musculus [15] = experiment: Toxicity in DBA2 mouse allografted with mouse P1534 cells at 0.40 mg/kg, ip administered daily for 8 to 10 days; assay type: organism-based; set-up: dose 0.4 mg/kg, route intraperitoneal; settings: in vivo, 0.4 mg/kg; summary of the method: as §6
P388/VCR [16] = experiment: Antitumor activity against mouse P388/VCR cells allografted in B6D2F1 mouse assessed as increase in host lifespan at 0.60 mg/kg, ip administered on days 1, 5 and 9; assay type: functional; settings: dose 0.6 mg/kg; route intraperitoneal
Summary of the method: (§7)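 P388/VCR leukemia in groups of 10 B6D2F1 mice, run at Lilly using the cell strain received from NCI. Sulfate salts given ip on days 1, 5 and 9. Read-out is percent increase in lifespan.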

P388/VCR [17] = experiment: Antitumor activity against mouse P388/VCR cells allografted in B6D2F1 mouse assessed as increase in host lifespan at 1.20 mg/kg, ip administered on days 1, 5 and 9; assay type: functional; settings: dose 1.2 mg/kg; route intraperitoneal; summary of the method: as §7
[18] = Antitumor activity against mouse P1534 cells allografted in DBA2 mouse assessed as tumor growth inhibition at 0.30 mg/kg, ip administered daily for 8 to 10 days; assay type: functional; settings: route intraperitoneal, read-out: TGI; summary of the method: as §6
[19] = Antitumor activity against mouse Ridgway osteogenic sarcoma allografted in AKR mouse assessed as tumor growth inhibition at 0.30 mg/kg, ip administered daily for 8 to 10 days compound treatment commenced 8 days after tumor implantation; assay type: functional; settings: route intraperitoneal, read-out: TGI
P388/VCR [20] = experiment: Antitumor activity against mouse P388/VCR cells allografted in B6D2F1 mouse assessed as increase in host lifespan at 0.90 mg/kg, ip administered on days 1, 5 and 9; assay type: functional; settings: dose 0.9 mg/kg; route intraperitoneal; summary of the method: as §7
[21] = Antitumor activity against mouse Gardner lymphosarcoma allografted in C3H mouse assessed as tumor growth inhibition at 0.05 mg/kg, ip administered daily for 8 to 10 days; assay type: functional; settings: route intraperitoneal, read-out: TGI; summary of the method: as §2
P388/VCR [22] = experiment: Antitumor activity against mouse P388/VCR cells allografted in CD2F1 mouse assessed as increase in host lifespan at 0.648 mg/kg, ip administered on days 1, 5 and 9; assay type: functional; settings: route intraperitoneal; summary of the method: as §4
B16 [23] = experiment: Antitumor activity against mouse B16 cells allografted in C57BL/6 mouse assessed as prolongation of host survival at 1.20 mg/kg, ip administered on days 1,5 and 9; assay type: functional; settings: route intraperitoneal; summary of the method: as §1
[24] = Antitumor activity against mouse Gardner lymphosarcoma allografted in C3H mouse assessed as tumor growth inhibition at 0.10 mg/kg, ip administered daily for 8 to 10 days; assay type: functional; settings: route intraperitoneal, read-out: TGI; summary of the method: as §2
[25] = Antitumor activity against mouse Gardner lymphosarcoma allografted in C3H mouse assessed as tumor growth inhibition at 0.20 mg/kg, ip administered daily for 8 to 10 days; assay type: functional; settings: route intraperitoneal, read-out: TGI; summary of the method: as §2
Mus musculus [26] = experiment: Toxicity in mouse assessed as body weight at 0.5 mg/kg, ip administered twice per week for 4 weeks, then three doses per week for 3 weeks and finally six doses per week for 2 weeks measured during 9-weeks (reference value: 18.5 +/- 0.5 gms); assay type: organism-based; set-up: dose 0.5 mg/kg, route intraperitoneal; settings: in vivo, 1512 h
[27] = Antitumor activity against mouse Ridgway osteogenic sarcoma allografted in AKR mouse assessed as tumor growth inhibition at 0.05 mg/kg, ip administered daily for 8 to 10 days compound treatment commenced 8 days after tumor implantation; assay type: functional; settings: route intraperitoneal, read-out: TGI
[28] = Antitumor activity against mouse Ridgway osteogenic sarcoma allografted in AKR mouse assessed as tumor growth inhibition at 0.40 mg/kg, ip administered daily for 8 to 10 days compound treatment commenced 8 days after tumor implantation; assay type: functional; settings: route intraperitoneal, read-out: TGI
[29] = Antitumor activity against mouse P388/VCR/I/63 cells allografted in Dublin-CDF1 mouse assessed as day of host death at 2.0 mg/kg, ip administered on days 1, 5 and 9 (reference value: 10 days); assay type: functional; settings: route intraperitoneal
P388/S [30] = experiment: Antitumor activity against mouse P388/S cells allografted in CD2F1 mouse assessed as increase in host lifespan at 1.80 mg/kg, ip administered on days 1, 5 and 9; assay type: functional; settings: dose 1.8 mg/kg; route intraperitoneal; summary of the method: as §3
P388/S [31] = experiment: Antitumor activity against mouse P388/S cells allografted in CD2F1 mouse assessed as increase in host lifespan at 1.08 mg/kg, ip administered on days 1, 5 and 9; assay type: functional; settings: route intraperitoneal; summary of the method: as §4
P388/S [32] = experiment: Antitumor activity against mouse P388/S cells allografted in CD2F1 mouse assessed as increase in host lifespan at 0.648 mg/kg, ip administered on days 1, 5 and 9; assay type: functional; settings: route intraperitoneal; summary of the method: as §4
Mus musculus [33] = experiment: Toxicity in CD2F1 mouse allografted with mouse P388/VCR cells at 3.00 mg/kg, ip administered on days 1, 5 and 9; assay type: organism-based; set-up: dose 3 mg/kg, route intraperitoneal; settings: in vivo
[34] = Antitumor activity against mouse P388/VCR/I/63 cells allografted in Dublin-CDF1 mouse assessed as increase in host lifespan at 2.0 mg/kg, ip administered on days 1, 5 and 9; assay type: functional; settings: route intraperitoneal
[35] = Antitumor activity against mouse P1534 cells allografted in DBA2 mouse assessed as tumor growth inhibition at 0.20 mg/kg, ip administered daily for 8 to 10 days; assay type: functional; settings: route intraperitoneal, read-out: TGI; summary of the method: as §6

CC[C@]1(O)C[C@@H]2CN(CCc3c([nH]c4ccccc34)[C@@](C(=O)OC)(c3cc4c(cc3OC)N(C)[C@H]3[C@@](O)(C(N)=O)[C@H](O)[C@]5(CC)C=CCN6CC[C@]43[C@@H]65)C2)C1.O=S(=O)(O)O [VINDESINE SULFATE] gave an inhibition in vivo at 0.1 mg/kg [1] of 0%, a survival at 0.9 mg/kg (B16 [2]) of 144% and an inhibition in vivo at 0.4 mg/kg [3] of 76%. For the same compound, the inhibition in vivo at 0.2 mg/kg [4] was 51%, the Activity (P388/VCR [5]) was -8% and the inhibition in vivo at 0.3 mg/kg [6] was 76%. For the same compound, the Activity (P388/VCR [7]) was 0%, the Activity (Mus musculus [8]) was “Toxic” and the Activity (CHO [9]) was 10%. The Activity (CHO [10]) was 15%, the LD50 [11] was 6.3 mg/kg and the inhibition in vivo at 0.25 mg/kg [12] was 76%. For the same compound, the Activity (Mus musculus [13]) was “Toxic”, the survival at 0.6 mg/kg (B16 [14]) was 117% and the Activity (Mus musculus [15]) was “Toxic”. For the same compound, the Activity (P388/VCR [16]) was 0%, the Activity (P388/VCR [17]) was 3% and the inhibition in vivo at 0.3 mg/kg [18] was 76%. The inhibition in vivo at 0.3 mg/kg [19] was 76%, the Activity (P388/VCR [20]) was 5% and the inhibition in vivo at 0.05 mg/kg [21] was 0%. It also gave an Activity (P388/VCR [22]) of 4%, a survival at 1.2 mg/kg (B16 [23]) of 155% and an inhibition in vivo at 0.1 mg/kg [24] of 51%. For the same compound, the inhibition in vivo at 0.2 mg/kg [25] was 76%, the Activity (Mus musculus [26]) was 34.9 g and the inhibition in vivo at 0.05 mg/kg [27] was 0%. The inhibition in vivo at 0.4 mg/kg [28] was 76%, the Activity [29] was 20 days and the Activity (P388/S [30]) was 138%. The Activity (P388/S [31]) was 129%, the Activity (P388/S [32]) was 96% and the Activity (Mus musculus [33]) was “Toxic”. The Activity [34] was 100% and the inhibition in vivo at 0.2 mg/kg [35] was 51%.

From ChEMBL document CHEMBL3227917, “Structure-activity relationships of dimeric Catharanthus alkaloids. 2. Experimental antitumor activities of N-substituted deacetylvinblastine amide (vindesine) sulfates” (J Med Chem, 1979)
